The target of the experiment is T1, Beta-lactamase OXA-9 (Klebsiella aerogenes) (UniProt P0A3M4).
T1 sequence (whole entry): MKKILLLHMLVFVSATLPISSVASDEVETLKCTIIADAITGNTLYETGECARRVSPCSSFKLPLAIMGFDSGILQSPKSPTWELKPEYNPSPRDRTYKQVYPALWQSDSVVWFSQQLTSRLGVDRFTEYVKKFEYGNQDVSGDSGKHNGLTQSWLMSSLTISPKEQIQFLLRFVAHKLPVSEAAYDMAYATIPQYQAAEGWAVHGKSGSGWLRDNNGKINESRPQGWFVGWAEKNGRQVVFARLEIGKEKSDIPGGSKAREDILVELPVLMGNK
The experiment in a line: Inhibition of beta-lactamase of Enterobacter aerogenes relative to oxacillin sulfoxide(=1). An outline of the steps: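 Partially purified Enterobacter aerogenes β-lactamase at constant concentration in pH 8.5 phosphate buffer, 25 °C, hydrolysing cephalothin (2.6 × 10^-4 M). Inhibitors tested at 3.4 × 10^-7 to 8.5 × 10^-5 M. Initial hydrolysis rates with (v_i) and without (v) inhibitor followed by absorbance at 260 nm and estimated graphically. Ratio v/v_i expressed relative to a reference compound.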
As to `Cc1onc(-c2c(Cl)cccc2Cl)c1C(=O)N[C@@H]1C(=O)N2[C@@H]1SC(C)(C)[C@@H]2C(=O)O`, the Relative inhibition turned out to be 5000. The compound `COc1cccc(OC)c1C(=O)N[C@@H]1C(=O)N2[C@@H]1SC(C)(C)[C@@H]2C(=O)O` showed a Relative inhibition of 50. The compound `Cc1onc(-c2ccccc2)c1C(=O)N[C@@H]1C(=O)N2[C@@H]1SC(C)(C)[C@@H]2C(=O)O` showed a Relative inhibition of 5000.

As to `COC(=O)[C@@H]1N2C(=O)[C@@H](NC(=O)c3c(-c4ccccc4)noc3C)[C@H]2SC1(C)C`, the Relative inhibition was 120. As for `Cc1onc(-c2ccccc2Cl)c1C(=O)N[C@@H]1C(=O)N2[C@@H]1SC(C)(C)[C@@H]2C(=O)O`, the Relative inhibition stood at 5000.

The compound `Cc1onc(-c2c(F)cccc2Cl)c1C(=O)N[C@@H]1C(=O)N2[C@@H]1SC(C)(C)[C@@H]2C(=O)O` had a Relative inhibition of 5000. Take `COC(=O)[C@@H]1N2C(=O)[C@@H](NC(=O)c3c(-c4c(Cl)cccc4Cl)noc3C)[C@H]2SC1(C)C`: the Relative inhibition was 1500. As for `COC(=O)[C@@H]1N2C(=O)[C@@H](NC(=O)c3c(OC)cccc3OC)[C@H]2SC1(C)C`, the figure is 2; as for `COC(=O)[C@@H]1N2C(=O)[C@@H](NC(=O)c3c(-c4ccccc4Cl)noc3C)[C@H]2SC1(C)C`, 270.

Consider `Cc1onc(-c2ccccc2)c1C(=O)N[C@@H]1C(=O)N2[C@@H]1[S+]([O-])C(C)(C)[C@@H]2C(=O)O` (stereo partly specified), for which the Relative inhibition turned out to be 1.

With `Cc1onc(-c2ccccc2Cl)c1C(=O)N[C@@H]1C(=O)N2[C@@H]1[S+]([O-])C(C)(C)[C@@H]2C(=O)O` (stereo partly specified), the Relative inhibition was determined as 370.

(Values after ChEMBL document CHEMBL1121568, “A multifaceted approach to the study of the side-chain conformation in beta-lactamase-resistant penicillins” (J Med Chem, 1980).)
